Measured values taken from ChEMBL document CHEMBL1287673, “Neo-tanshinlactone inspired synthesis, in vitro evaluation of novel substituted benzocoumarin derivatives as potent anti-breast cancer agents” (Bioorg Med Chem Lett, 2010).
Calls of active or inactive are those of the source. No cut-off for these calls is given here.

Tests used:
MCF7 [1] = test: Anticancer activity against human MCF7 cells expressing estrogen receptor by MTT assay; assay type: functional, cell-based
[2] = Cytotoxicity activity against Sprague-Dawley rat osteoblast cells at 10 uM by MTT assay; assay type: cell-based
Method in brief: (§1)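 Primary osteoblasts, 3 × 10³ cells/well, treated with 10 or 20 µM compound; viability and cell number read by MTT; n = 9.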

[3] = Cytotoxicity activity against Sprague-Dawley rat osteoblast cells at 20 uM by MTT assay; assay type: cell-based; method in brief: as §1
MCF7 [4] = test: Induction of apoptosis in human MCF7 cells expressing estrogen receptor assessed as presence of apoptotic body at 10 uM after 18 hrs by Hoechst 33342 staining; assay type: functional, cell-based
Method in brief: (§2)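 MCF-7 at 70–80% confluence given 10 µM compound for 18 h in complete growth medium, then Hoechst 33342 stained and imaged with a ×40 objective. Apoptotic nuclei scored by shape and intensity and normalized to control; tamoxifen positive control.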

MCF7 [5] = test: Induction of apoptosis in human MCF7 cells expressing estrogen receptor assessed as cytoplasmic condensation at 10 uM after 18 hrs by Hoechst 33342 staining; assay type: functional, cell-based; method in brief: as §2
MCF7 [6] = test: Induction of apoptosis in human MCF7 cells expressing estrogen receptor assessed as presence of nuclear fragmentation at 10 uM after 18 hrs by Hoechst 33342 staining; assay type: functional, cell-based; method in brief: as §2
MCF7 [7] = test: Induction of apoptosis in human MCF7 cells expressing estrogen receptor assessed as increase in caspase activity at 10 uM after 16 hrs; assay type: functional, cell-based
Method in brief: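 1 × 10⁴ MCF-7 cells/well at 70–80% confluence grown 16 h, then 10 µM compound for 16 h. General (homogeneous) caspase activity read fluorometrically, excitation 465 nm, emission 520 nm; compared with negative control.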

MCF7 [8] = test: Cytotoxicity against human MCF7 cells expressing estrogen receptor assessed as loss of cell viability after 16 hrs by MTT assay; assay type: functional, cell-based
Method in brief: (§3)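 1 × 10⁵ MCF-7 cells at 70–80% confluence exposed 16 h to increasing compound concentrations; growth inhibition read by MTT as percent (Total/Control); tamoxifen positive control; n = 9.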

MCF7 [9] = test: Cell cycle arrest in human MCF7 cells expressing estrogen receptor assessed as accumulation at G2 phase at 10 uM after 24 hrs using propidium iodide staining by flow cytometry; assay type: functional, cell-based
Method in brief: (§4)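 MCF-7, 5 × 10⁵ cells/well at 70–80% confluence, serum-starved, then 10 µM compound for 24 h in phenol red-free medium. Cells fixed in 70% ethanol, rehydrated in PBS, and stained with PI (50 µg/ml) plus ribonuclease A (100 µg/ml). Flow cytometry gives % of cells in each cycle phase.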

MCF7 [10] = test: Cytotoxicity against human MCF7 cells expressing estrogen receptor assessed as loss of cell viability at 10 uM after 16 hrs by MTT assay; assay type: functional, cell-based; method in brief: as §3
MCF7 [11] = test: Cell cycle arrest in human MCF7 cells expressing estrogen receptor assessed as accumulation at G1/G0 phase at 10 uM after 24 hrs using propidium iodide staining by flow cytometry; assay type: functional, cell-based; method in brief: as §4
MCF7 [12] = test: Induction of apoptosis in human MCF7 cells expressing estrogen receptor at 10 uM after 24 hrs using annexin-V FITC and propidium iodide staining by flow cytometry; assay type: functional, cell-based
Method in brief: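 MCF-7 (5 × 10⁵ cells) at 70–80% confluence held 24 h in DMEM/10% FBS with or without 10 µM compound. Harvested, stained with Annexin-V-FITC and PI, and read by flow cytometry as % apoptotic (Annexin-positive/PI-negative) and necrotic (PI-positive) cells.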

MCF7 [13] = test: Cytotoxicity against human MCF7 cells expressing estrogen receptor assessed as loss of cell viability at 20 uM after 16 hrs by MTT assay; assay type: functional, cell-based; method in brief: as §3

Row | Compound | IC50 (MCF7 [1]) [µM] | further results
1 | CCN/C=C1/C=C(C=O)c2c(ccc3c(C)cc(=O)oc23)C1=O | > 100 | –
2 | Cc1cc(=O)oc2c1ccc1c(O)c(C=O)cc(C=O)c12 | > 100 | –
3 | Cc1cc(=O)oc2c3c(ccc12)C(=O)/C(=C\NCCN1CCOCC1)C=C3C=O | > 100 | –
4 | Cc1ccc(C(=O)/C=C/C2=CC(=C/NC(C)C)/C(=O)c3ccc4c(C)cc(=O)oc4c32)c(C)c1 | 35 | –
5 | Cc1cc(=O)oc2c1ccc1c(O)cccc12 | > 100 | –
6 | COc1ccc(C(=O)/C=C/C2=CC(=C/NC(C)(C)C)/C(=O)c3ccc4c(C)cc(=O)oc4c32)cc1 | > 100 | –
7 | CCN/C=C1C=C(/C=C/C(=O)c2ccc(O)cc2)c2c(ccc3c(C)cc(=O)oc23)C/1=O | 85 | –
8 | Cc1cc(=O)oc2c3c(ccc12)C(=O)/C(=C\NC(C)C)C=C3C=O | 130 | –
9 | CCN/C=C1C=C(/C=C/C(=O)c2ccccc2)c2c(ccc3c(C)cc(=O)oc23)C/1=O | 87 | –
10 | CCCCN/C=C1/C=C(C=O)c2c(ccc3c(C)cc(=O)oc23)C1=O | 6.5 | Activity [2]: Non-toxic; Activity [3]: Non-toxic; Activity (MCF7 [4]): Active; Activity (MCF7 [5]): Active; Activity (MCF7 [6]): Active; Activity (MCF7 [7]): Active; Activity (MCF7 [8]): Dose-dependent effect; Activity (MCF7 [9]): Active
11 | Cc1ccc(C(=O)/C=C/c2cc(C=O)c(O)c3ccc4c(C)cc(=O)oc4c23)cc1 | > 100 | –
12 | CCCCN/C=C1C=C(/C=C/C(=O)c2ccc(OC)cc2)c2c(ccc3c(C)cc(=O)oc23)C/1=O | 92 | –
13 | CN/C=C1/C=C(C=O)c2c(ccc3c(C)cc(=O)oc23)C1=O | 3.8 | Activity [2]: Non-toxic; Activity [3]: Non-toxic; Activity (MCF7 [10]): Toxic; Activity (MCF7 [11]): Active; Activity (MCF7 [4]): Active; Activity (MCF7 [5]): Active; Activity (MCF7 [6]): Active; Activity (MCF7 [12]): Active; Activity (MCF7 [7]): Active; Activity (MCF7 [8]): Dose-dependent effect
14 | CCN/C=C1C=C(/C=C/C(=O)c2ccc(C)cc2)c2c(ccc3c(C)cc(=O)oc23)C/1=O | > 100 | –
15 | CCN/C=C1C=C(/C=C/C(=O)c2ccc(C)cc2C)c2c(ccc3c(C)cc(=O)oc23)C/1=O | > 100 | –
16 | CCCCN/C=C1C=C(/C=C/C(=O)c2ccc(O)cc2)c2c(ccc3c(C)cc(=O)oc23)C/1=O | 40 | –
17 | Cc1ccc(C(=O)/C=C/C2=CC(=C/NC(C)(C)C)/C(=O)c3ccc4c(C)cc(=O)oc4c32)cc1 | 97 | –
18 | Cc1cc(=O)oc2c1ccc1c(O)c(C=O)cc(/C=C/C(=O)c3ccccc3)c12 | > 100 | –

Row | Compound | IC50 (MCF7 [1]) [µM] | further results
19 | Cc1ccc(C(=O)/C=C/c2cc(C=O)c(O)c3ccc4c(C)cc(=O)oc4c23)c(C)c1 | > 100 | –
20 | Cc1cc(=O)oc2c3c(ccc12)C(=O)/C(=C\NC(C)C)C=C3/C=C/C(=O)c1ccc(O)cc1 | 32 | –
21 | Cc1ccc(C(=O)/C=C/C2=CC(=C/NC(C)C)/C(=O)c3ccc4c(C)cc(=O)oc4c32)cc1 | 21 | –
22 | CCN/C=C1C=C(/C=C/C(=O)c2ccc(OC)cc2)c2c(ccc3c(C)cc(=O)oc23)C/1=O | 30 | –
23 | CCCN/C=C1/C=C(C=O)c2c(ccc3c(C)cc(=O)oc23)C1=O | 7.9 | Activity [2]: Non-toxic; Activity [3]: Non-toxic; Activity (MCF7 [13]): Toxic; Activity (MCF7 [11]): Active; Activity (MCF7 [4]): Active; Activity (MCF7 [5]): Active; Activity (MCF7 [6]): Active; Activity (MCF7 [7]): Active; Activity (MCF7 [8]): Dose-dependent effect
24 | CC/C(=C(\c1ccccc1)c1ccc(OCCN(C)C)cc1)c1ccccc1 [TAMOXIFEN] | 11.8 | –
25 | Cc1cc(=O)oc2c1ccc1c(O)c(C=O)cc(/C=C/C(=O)c3ccc(O)cc3)c12 | > 100 | –
26 | Cc1cc(=O)oc2c3c(ccc12)C(=O)/C(=C\NC(C)(C)C)C=C3/C=C/C(=O)c1ccc(O)cc1 | > 100 | –
27 | COc1ccc(C(=O)/C=C/C2=CC(=C/NC(C)C)/C(=O)c3ccc4c(C)cc(=O)oc4c32)cc1 | > 100 | –
28 | Cc1cc(=O)oc2c3c(ccc12)C(=O)/C(=C\NC(C)C)C=C3/C=C/C(=O)c1ccccc1 | > 100 | –
29 | Cc1cc(=O)oc2c3c(ccc12)C(=O)/C(=C\NC(C)(C)C)C=C3C=O | 20 | –
30 | COc1ccc(C(=O)/C=C/c2cc(C=O)c(O)c3ccc4c(C)cc(=O)oc4c23)cc1 | > 100 | –
31 | CCCCN/C=C1C=C(/C=C/C(=O)c2ccccc2)c2c(ccc3c(C)cc(=O)oc23)C/1=O | 100 | –
32 | Cc1cc(=O)oc2c3c(ccc12)C(=O)/C(=C\NC(C)(C)C)C=C3/C=C/C(=O)c1ccccc1 | 92 | –
33 | CCCCN/C=C1C=C(/C=C/C(=O)c2ccc(C)cc2)c2c(ccc3c(C)cc(=O)oc23)C/1=O | > 100 | –
34 | Cc1ccc(C(=O)/C=C/C2=CC(=C/NC(C)(C)C)/C(=O)c3ccc4c(C)cc(=O)oc4c32)c(C)c1 | > 100 | –
35 | CCCCCCCN/C=C1/C=C(C=O)c2c(ccc3c(C)cc(=O)oc23)C1=O | > 100 | –
36 | CCCCN/C=C1C=C(/C=C/C(=O)c2ccc(C)cc2C)c2c(ccc3c(C)cc(=O)oc23)C/1=O | > 100 | –
